Bioassay records deposited in PubChem BioAssay by several laboratories.
Arbovirus inh = blocks arbovirus infection | arbovirus infection cell-based antiviral screen | inhibition, % at 10 µM | 0.37% of 200,000 active; in the data active means inhibition above about 30%
Rad51 HR inh = Rad51 (human) homologous recombination inhibition. AID 1385. Q06609. inhibition, % at 10 µM. hRad51 DNA strand exchange, fluorescence dequenching. 0.085% of 200,000 active;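 active means inhibition above 40% at the single screening dose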
Target sequence (Q06609 whole entry, looked up): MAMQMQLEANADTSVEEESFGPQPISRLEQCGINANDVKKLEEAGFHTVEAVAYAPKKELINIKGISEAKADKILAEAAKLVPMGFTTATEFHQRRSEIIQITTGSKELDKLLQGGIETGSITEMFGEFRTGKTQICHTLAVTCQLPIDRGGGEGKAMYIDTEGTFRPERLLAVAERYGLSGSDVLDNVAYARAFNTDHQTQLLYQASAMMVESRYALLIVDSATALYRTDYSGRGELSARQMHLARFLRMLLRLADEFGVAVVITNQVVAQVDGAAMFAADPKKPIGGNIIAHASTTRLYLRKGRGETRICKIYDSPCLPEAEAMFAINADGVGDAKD
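Material: Human Rad51 nucleoprotein filaments preassembled on unlabelled ssDNA | Also added: Labelled 47-mer dsDNA for strand exchange | Dosing: Single dose, 10 µM final compound | Schedule: 30-min compound preincubation and 15-min exchange, both room temperature | Technique: Fluorescence dequenching at 485/520 nm | Measure: Percent inhibition relative to plate controls and blanks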
Yeast life ext = yeast lifespan extension; S. cerevisiae growth with nicotinamide, OD615; deaD strain in restrictive glucose medium; inhibition of the nicotinamide effect, % at 10 µM; 0.68% of 130,000 active;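 active means inhibition above a set limit, placed 3 SD over the median of all compounds, cut at about 26% in these data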
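Assay system: engineered S. cerevisiae DeaD replicative-lifespan strain, galactose-grown log-phase cells; Buffer or medium: CSMM-D glucose medium, restrictive; Probe or stimulus: nicotinamide 1.5 mM; Compound: single dose 10 µM compound, 0.25% DMSO; Schedule: 4 h preincubation then 48 h treatment at 30 °C; Technique: OD615 measurement.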
Efa HMGR inh = E. faecalis class II HMG-CoA reductase inhibition; inhibition, % at 10 µM; 0.41% of 190,000 active; purified E. faecalis HMGR, NADPH absorbance 340 nm kinetic;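 active means inhibition above a set limit, the median over all tested compounds plus 3 SD, cut at about 9.5% in these data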;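 further: enzyme runs in reverse so mevalonate oxidation gives rising NADPH absorbance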
Measles CPE = protection of cells from measles virus; protection (pct of control), % at 4 µM; AID 841; 1.5% of 140,000 active; Measles virus-infected cells, CPE protection, absorbance; in the data active means protection mostly above about 24%, no sharp cut-off; inactive means mostly below about 26%
BB579 growth dn = chemicals that inhibit yeast BB579 growth in restrictive medium (lifespan-shortening candidates). S. cerevisiae BB579 growth, OD615, 48 h. inhibition, % at 10 µM. 0.51% of 140,000 active;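 active means inhibition above a set limit, 3 SD over the mean compound inhibition, cut at about 44% in these data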
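Assay system – yeast BB579 (DeaD) · Dosing – single compound dose of 10 µM, 0.25% DMSO final · Detection – OD615 turbidity measurement · Buffer or medium – CSMM-D restrictive synthetic medium containing dextrose (glucose) · Benchmarks – positive control amphotericin B 10 µg/mL · Incubation – 48 h exposure, 30 °C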
Of the large screens only hits and unclear results are named; the others gave an inactive call. This is a sample that favours compounds with a hit; in the whole collection about 2.4% have one here.

Cc1nc(-c2coc3c(CN(C)C)c(O)ccc3c2=O)cs1	Measles CPE 34.8
CC12CCC(C(=O)Nc3cc(Cl)ccc3Cl)(C(Br)C1=O)C2(C)C (configuration not stated)	none
CC1(C)CC(=O)C2=C(C1)NC(=O)CC2c1cc(F)ccc1F (configuration not stated)	none
CCCOC(=O)Oc1ccc2c(=O)c(Oc3cc(C)cc(C)c3)coc2c1	Measles CPE 20
COc1ccc(C(NC(=O)CNC(C)=O)C(=O)Nc2ccc(C(C)C)cc2)cc1 (configuration not stated)	Measles CPE 43
OC(CNC1CCCCC1)CNC1CCCCC1	Arbovirus inh 39 (no result: Yeast life ext, Measles CPE, BB579 growth dn)
O=C(Nc1scc(-c2ccccc2)c1C(=O)O)c1ccco1	Arbovirus inh 42, Yeast life ext 42
c1ccc2c(N3CCCCC3)nc(N3CCCCC3)nc2c1	none (no result: Rad51 HR inh)
Cc1onc(-c2ccc(Cl)cc2)c1-c1ccnc(SCC(=O)Nc2ccc(C(C)C)cc2)n1	none (no result: Arbovirus inh, Yeast life ext, Efa HMGR inh, Measles CPE, BB579 growth dn)
CCCn1c(SCC(=O)NC(C)(C)C)nnc1-c1ccco1	none (no result: Yeast life ext, Measles CPE, BB579 growth dn)
COc1ccc(CCC(=O)N(C)CC(=O)Nc2ccc(N3CCOCC3)cc2)cc1	Efa HMGR inh 9.7 (no result: Yeast life ext, Measles CPE, BB579 growth dn)
CC(C)Cn1cnc2c(c(-c3ccccc3)c(-c3ccccc3)n2Cc2ccco2)c1=N	Yeast life ext 28
COc1cc(/C=N/NC(=O)COc2c(C)cc([N+](=O)[O-])cc2C)ccc1OC(=O)c1ccccc1	Efa HMGR inh 11
O=[N+]([O-])c1ccc(N2CCCCC2)c(-c2nn[nH]n2)c1	Efa HMGR inh 14.2 (no result: Yeast life ext, Measles CPE, BB579 growth dn)
CCN1CCc2c(sc3c2c(NCc2ccco2)nc2nnnn23)C1	Arbovirus inh 33, Measles CPE 35
O=C1NN(c2ccccc2)C(=O)/C1=C/c1coc2ccccc2c1=O	Yeast life ext 26
N#C/C(=C/c1cn(-c2ccccc2)nc1-c1cccc(OCc2ccc(F)cc2)c1)C(=O)NCCCn1ccnc1	BB579 growth dn 62.8
C/C(Cl)=C/Cn1c(SCC(C)C)nc2c1c(=O)[nH]c(=O)n2C	none (no result: Arbovirus inh, Yeast life ext, Efa HMGR inh, Measles CPE, BB579 growth dn)
CCOC(=O)c1cc(NC(=O)Nc2ccccn2)c(C)nc1C	none (no result: Yeast life ext, Measles CPE, BB579 growth dn)
Cc1cccc(N2CCN(C(=O)C3CCCN(S(=O)(=O)c4cccc5cccnc45)C3)CC2)c1C (configuration not stated)	none (no result: Rad51 HR inh, Yeast life ext, Efa HMGR inh, Measles CPE, BB579 growth dn)
Cc1cc(Nc2ccccc2)n(C(=O)c2ccc(Cl)cc2)n1	Measles CPE 44 (no result: Yeast life ext)
Cc1cccc(S(=O)(=O)Nc2ccc(-c3cn4ccccc4n3)cc2)c1	Efa HMGR inh 14
COCCn1c(=O)c2ccccc2c2ccccc2c1=O	none (no result: Yeast life ext, Measles CPE, BB579 growth dn)
N#Cc1cccc(NCC(=O)Nc2ccc3c(c2)OCCO3)c1	none (no result: Yeast life ext, Measles CPE, BB579 growth dn)
CSc1ccc(C2CC(=O)Nc3nc(SC)[nH]c(=O)c32)cc1 (configuration not stated)	Efa HMGR inh 22 (no result: Yeast life ext, Measles CPE, BB579 growth dn)
O=C(CSc1nc2ccccc2o1)c1cc2ccccc2oc1=O	Yeast life ext 38 (no result: Rad51 HR inh)
Cc1ccccc1CSCCNC(=O)Nc1ccccc1	none (no result: Yeast life ext, Measles CPE, BB579 growth dn)
O=C(NNC(=O)c1cc(-c2ccccc2)n(-c2ccccc2)n1)c1cccc([N+](=O)[O-])c1	none
CCCCCOC(=O)CSc1nc2c(c(=O)[nH]c(=O)n2C)n1CCc1ccccc1	Yeast life ext 91.7
CC1(C)Cc2c(c(-c3ccccc3Cl)[nH]c(=O)c2C#N)CO1	Measles CPE 28.1 (no result: Rad51 HR inh)
CC1(C)Cc2nc(N3CCCC3)c(C#N)cc2CO1	none (no result: Yeast life ext, Measles CPE, BB579 growth dn)
NCCSC1CC(=O)N(Cc2ccc(F)cc2)C1=O (configuration not stated)	Efa HMGR inh 10.3 (no result: Yeast life ext, Measles CPE, BB579 growth dn)
CCC(=O)NC1(Cc2ccc(O)cc2)CCCCC1	none (no result: Yeast life ext, Measles CPE, BB579 growth dn)
CC(=O)Nc1c(C(=O)N2CCN(c3ccccn3)CC2)cnn1-c1ccc(C)cc1	none
O=C(O)Cc1cc(C(=O)Nc2ccc(Br)cc2)sc1-c1ccccc1	none (no result: Rad51 HR inh)
CC(=O)NCCOc1nc(N(C)C)nc(N2CCCCC2)n1	none (no result: Yeast life ext, Measles CPE, BB579 growth dn)
O=c1[nH]c(Nc2ccccc2)cc2ccccc12	BB579 growth dn 47.5
O=C(CSc1nnc(-c2cccs2)n1-c1ccccc1)N1CCOCC1	Measles CPE 38
CCOC(=O)C(C(C)=O)c1c(Br)c(O)c(O)c2c(C(=O)c3ccc(C)cc3)coc12 (configuration not stated)	none (no result: Yeast life ext)
CC1(C)CC(=O)C2=C(C1)NC(=O)CC2c1cccc(F)c1 (configuration not stated)	Measles CPE 43.4
Cc1ccc(S(=O)(=O)N(C)c2ccc(C(=O)N3CCCCC3)cc2)cc1	none
OCC1(CO)COC(c2ccccc2)=N1	none (no result: Yeast life ext, Measles CPE, BB579 growth dn)
